Measurements as given in ChEMBL document CHEMBL4387722.

What was measured:
[1] = target: T1, Tyrosine-protein phosphatase non-receptor type 5 (Homo sapiens, UniProt P54829); assay: Inhibition of human PTPN5 expressed in Escherichia coli Rosetta 2 (DE3) using pNPP as substrate after 45 mins by spectrophotometric method
T1 sequence (P54829 whole entry): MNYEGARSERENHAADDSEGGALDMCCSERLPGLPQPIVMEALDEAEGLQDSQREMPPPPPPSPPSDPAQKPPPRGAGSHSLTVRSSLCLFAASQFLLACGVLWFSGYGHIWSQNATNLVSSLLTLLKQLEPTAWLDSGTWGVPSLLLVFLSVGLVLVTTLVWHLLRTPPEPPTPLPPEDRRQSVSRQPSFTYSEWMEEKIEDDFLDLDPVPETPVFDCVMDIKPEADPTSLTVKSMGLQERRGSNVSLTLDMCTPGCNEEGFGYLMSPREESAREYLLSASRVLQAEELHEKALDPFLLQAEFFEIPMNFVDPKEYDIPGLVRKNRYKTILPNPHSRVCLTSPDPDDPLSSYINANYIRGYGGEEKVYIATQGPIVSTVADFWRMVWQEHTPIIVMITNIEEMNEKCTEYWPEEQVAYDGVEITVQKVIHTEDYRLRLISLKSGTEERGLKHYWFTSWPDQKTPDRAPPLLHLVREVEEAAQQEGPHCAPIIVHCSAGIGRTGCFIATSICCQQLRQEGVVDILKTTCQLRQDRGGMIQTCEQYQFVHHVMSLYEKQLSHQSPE

[2] = target: T2, Tyrosine-protein phosphatase non-receptor type 1 (Homo sapiens, UniProt P18031); assay: Inhibition of human PTPN1 expressed in Escherichia coli Rosetta 2 (DE3) using pNPP as substrate after 45 mins by spectrophotometric method
T2 sequence (P18031 whole entry): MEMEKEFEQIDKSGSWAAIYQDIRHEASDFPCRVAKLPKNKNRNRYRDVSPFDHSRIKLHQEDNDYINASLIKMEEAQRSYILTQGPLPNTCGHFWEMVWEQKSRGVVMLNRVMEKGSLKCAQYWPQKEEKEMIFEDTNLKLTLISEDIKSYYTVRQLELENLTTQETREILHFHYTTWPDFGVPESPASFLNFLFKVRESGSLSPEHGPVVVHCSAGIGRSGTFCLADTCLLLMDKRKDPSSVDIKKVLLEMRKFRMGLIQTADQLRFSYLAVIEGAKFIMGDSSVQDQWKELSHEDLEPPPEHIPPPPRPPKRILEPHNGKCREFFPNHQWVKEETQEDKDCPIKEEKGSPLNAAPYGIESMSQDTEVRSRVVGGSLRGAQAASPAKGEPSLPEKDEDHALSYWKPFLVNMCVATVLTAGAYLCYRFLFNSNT

[3] = test system: Mycobacterium tuberculosis; assay: Antitubercular activity against Mycobacterium tuberculosis H37Rv after 5 days at 200 uM relative to control; format: functional; conditions: 120 h
In short: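 M. tuberculosis grown in liquid culture with compound at a fixed 200 μM for 5 days. Growth inhibition expressed as percent of control.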

[4] = target: T3, Phosphotyrosine protein phosphatase (Mycobacterium tuberculosis, UniProt A0A045ISB3); assay: Inhibition of Mycobacterium tuberculosis His-tagged PtpB expressed in Escherichia coli Rosetta 2 (DE3) using pNPP as substrate after 30 mins by spectrophotometric method
T3 sequence (A0A045ISB3 whole entry): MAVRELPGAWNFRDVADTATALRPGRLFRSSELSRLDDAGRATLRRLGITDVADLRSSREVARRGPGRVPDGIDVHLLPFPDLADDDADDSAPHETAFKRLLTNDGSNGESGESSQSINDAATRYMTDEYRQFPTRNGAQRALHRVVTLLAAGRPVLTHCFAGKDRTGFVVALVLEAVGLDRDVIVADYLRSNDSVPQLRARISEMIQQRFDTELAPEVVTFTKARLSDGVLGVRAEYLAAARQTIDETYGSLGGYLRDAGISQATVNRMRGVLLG

[5] = target: T4, Tyrosine-protein phosphatase non-receptor type 2 (Homo sapiens, UniProt P17706); assay: Inhibition of human PTPN2 expressed in Escherichia coli Rosetta 2 (DE3) using pNPP as substrate after 45 mins by spectrophotometric method
T4 sequence (P17706 whole entry): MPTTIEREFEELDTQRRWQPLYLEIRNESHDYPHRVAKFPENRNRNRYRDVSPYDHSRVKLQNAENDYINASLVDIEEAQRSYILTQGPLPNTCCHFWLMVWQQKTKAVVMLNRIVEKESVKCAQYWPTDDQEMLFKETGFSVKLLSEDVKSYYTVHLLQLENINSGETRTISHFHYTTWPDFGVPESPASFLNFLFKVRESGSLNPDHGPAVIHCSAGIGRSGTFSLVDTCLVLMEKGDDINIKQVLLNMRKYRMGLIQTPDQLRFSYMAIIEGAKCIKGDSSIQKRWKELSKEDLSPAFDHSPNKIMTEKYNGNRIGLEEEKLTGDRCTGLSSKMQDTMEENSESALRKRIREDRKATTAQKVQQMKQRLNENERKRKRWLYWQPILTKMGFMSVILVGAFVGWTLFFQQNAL

Row | Compound | IC50 [1] | IC50 [2] | inhibition at 200 µM [3] | IC50 [4] | IC50 [5]
1 | COC(=O)c1ccccc1S(=O)(=O)Nc1ccc(-c2nc3cc(NS(=O)(=O)c4ccccc4C(=O)OC)ccc3o2)cc1 | 21 µM | 10 µM | 0% | 11 µM | 14 µM
2 | O=S(=O)(Nc1ccc(-c2nc3cc(NS(=O)(=O)c4ccc(Cl)s4)ccc3o2)cc1)c1ccc(Cl)c(Cl)c1 | 9.8 µM | 6.9 µM | 0% | 2.3 µM | 12 µM
3 | COc1ccc(Cl)cc1S(=O)(=O)Nc1ccc(-c2nc3cc(NS(=O)(=O)c4ccc(Cl)s4)ccc3o2)cc1 | 11 µM | 6.4 µM | 33% | 3.4 µM | 16 µM
4 | O=S(=O)(Nc1ccc(-c2nc3cc(NS(=O)(=O)c4ccc(Cl)s4)ccc3o2)cc1)c1ccc(F)c(C(F)(F)F)c1 | 14 µM | 8.6 µM | 0% | 6.8 µM | 8.5 µM
5 | O=S(=O)(Nc1ccc(-c2nc3cc(NS(=O)(=O)c4ccc(Cl)s4)ccc3o2)cc1)c1ccc(Br)cc1 | 8.8 µM | 8.8 µM | 0% | 5.3 µM | 11 µM
6 | O=C(O)c1ccccc1S(=O)(=O)Nc1ccc(-c2nc3cc(NS(=O)(=O)c4ccccc4C(=O)O)ccc3o2)cc1 | > 100 µM | > 100 µM | 22% | 4.2 µM | > 100 µM
7 | O=S(=O)(Nc1ccc(-c2nc3cc(NS(=O)(=O)c4cccc5nonc45)ccc3o2)cc1)c1ccc(Cl)s1 | 19 µM | 16 µM | 14% | 8.6 µM | 25 µM
8 | O=S(=O)(Nc1ccc2oc(-c3ccc(NS(=O)(=O)c4ccc(Cl)s4)cc3)nc2c1)c1ccc2ncsc2c1 | 11 µM | 12 µM | 50% | 3.6 µM | 9.3 µM
9 | O=S(=O)(Nc1ccc2oc(-c3ccc(NS(=O)(=O)c4cccc5ccccc45)cc3)nc2c1)c1ccc(Cl)s1 | 9.1 µM | 5.4 µM | 0% | 2.7 µM | 15 µM
10 | O=[N+]([O-])c1cc(S(=O)(=O)Nc2ccc3oc(-c4ccc(NS(=O)(=O)c5ccc(Cl)s5)cc4)nc3c2)ccc1Cl | 8.4 µM | 9.4 µM | 1% | 4.6 µM | 8.9 µM
11 | O=S(=O)(Nc1ccc2oc(-c3ccc(NS(=O)(=O)c4ccc(Cl)s4)cc3)nc2c1)c1ccc(Br)cc1 | 12 µM | 6.9 µM | 28% | 4.1 µM | 14 µM
12 | O=S(=O)(Nc1ccc(-c2nc3cc(NS(=O)(=O)c4cccc5nsnc45)ccc3o2)cc1)c1cccc2nsnc12 | 17 µM | 10 µM | 0% | 7 µM | 17 µM
13 | C=Cc1ccc(S(=O)(=O)Nc2ccc(-c3nc4cc(NS(=O)(=O)c5ccc(Cl)s5)ccc4o3)cc2)cc1 | 13 µM | 10 µM | 14% | 5 µM | 14 µM
14 | O=S(=O)(Nc1ccc(-c2nc3cc(NS(=O)(=O)c4ccc(Cl)cc4)ccc3o2)cc1)c1ccc(Cl)cc1 | 12 µM | 8.1 µM | 0% | 4.3 µM | 19 µM
15 | O=c1ccc2cc(S(=O)(=O)Nc3ccc(-c4nc5cc(NS(=O)(=O)c6ccc7oc(=O)ccc7c6)ccc5o4)cc3)ccc2o1 | 17 µM | 6.3 µM | 23% | 8.7 µM | 9.1 µM
16 | O=S(=O)(Nc1ccc(-c2nc3cc(NS(=O)(=O)c4ccc(Cl)s4)ccc3o2)cc1)c1ccc(Cl)s1 | 15 µM | 11 µM | 41% | 2.3 µM | 25 µM
17 | Cc1ccc(S(=O)(=O)Nc2ccc(-c3nc4ccc(NS(=O)(=O)c5ccc(C)cc5)cc4[nH]3)cc2)cc1 | 13 µM | 15 µM | 14% | 23 µM | 22 µM
18 | O=S(=O)(Nc1ccc2oc(-c3ccc(NS(=O)(=O)c4ccc(Cl)s4)cc3)nc2c1)c1ccc(Cl)c(C(F)(F)F)c1 | 11 µM | 7.6 µM | 0% | 3.8 µM | 14 µM
19 | COC(=O)c1cccc(S(=O)(=O)Nc2ccc(-c3nc4cc(NS(=O)(=O)c5cccc(C(=O)OC)c5)ccc4o3)cc2)c1 | 16 µM | 17 µM | 0% | 5.8 µM | 13 µM
20 | O=S(=O)(Nc1ccc(-c2nc3cc(NS(=O)(=O)c4ccccc4Cl)ccc3o2)cc1)c1ccccc1Cl | 17 µM | 16 µM | 0% | 6.4 µM | 22 µM
21 | O=S(=O)(Nc1ccc(-c2nc3cc(NS(=O)(=O)c4cccc(Br)c4)ccc3o2)cc1)c1cccc(Br)c1 | 11 µM | 14 µM | 17% | 0.79 µM | 11 µM
22 | O=S(=O)(Nc1ccc(-c2nc3cc(NS(=O)(=O)c4ccccc4C(F)(F)F)ccc3o2)cc1)c1ccccc1C(F)(F)F | 15 µM | 14 µM | 35% | 8.1 µM | 22 µM
23 | O=[N+]([O-])c1ccccc1S(=O)(=O)Nc1ccc(-c2nc3cc(NS(=O)(=O)c4ccccc4[N+](=O)[O-])ccc3o2)cc1 | 29 µM | 28 µM | 39% | 10 µM | 28 µM
24 | O=S(=O)(Nc1ccc2oc(-c3ccc(NS(=O)(=O)c4ccc(Cl)s4)cc3)nc2c1)c1ccc(Cl)c(Cl)c1 | 11 µM | 7.6 µM | 0% | 3.3 µM | 13 µM
25 | O=S(=O)(Nc1ccc(-c2nc3cc(NS(=O)(=O)c4ccc(Cl)s4)ccc3o2)cc1)c1ccccc1 | 17 µM | 19 µM | 41% | 6.7 µM | 29 µM
26 | C=Cc1ccc(S(=O)(=O)Nc2ccc3oc(-c4ccc(NS(=O)(=O)c5ccc(Cl)s5)cc4)nc3c2)cc1 | 12 µM | 7.2 µM | 10% | 3.9 µM | 12 µM
27 | O=S(=O)(Nc1ccc(-c2nc3cc(NS(=O)(=O)c4ccc(Cl)s4)ccc3o2)cc1)c1ccc2ncsc2c1 | 13 µM | 7.9 µM | 33% | 7.1 µM | 11 µM
28 | COc1ccc(S(=O)(=O)Nc2ccc3oc(-c4ccc(NS(=O)(=O)c5ccc(Cl)s5)cc4)nc3c2)cc1 | 16 µM | 12 µM | 41% | 9.6 µM | 24 µM
29 | O=S(=O)(Nc1ccc(-c2nc3cc(NS(=O)(=O)c4ccc(Cl)s4)ccc3o2)cc1)c1cccs1 | 9.3 µM | 4.9 µM | 0% | 3.4 µM | 9.5 µM
